The source made the active and inactive calls. The calls are words filed in the database; no cut-off is given here.
Tests used:
[1] = system: RAW264.7; assay: Antiinflammatory activity in mouse RAW264.7 cells assessed as inhibition LPS-induced NO production at 254.8 uM measured after 24 hrs by griess reagent based assay; assay type: functional, cell-based
Procedure, shortened: (§1)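 Murine RAW 264.7 macrophages, 1 × 10^5/well, 4 h settling, then LPS (1.0 μg/mL) for 24 h. Medium was swapped for test solutions (0.8–3.1 μM or 2.3–9.2 μM), or DXM 254.8 μM as positive control, for another 24 h. Secreted NO was measured by Griess assay; TNF-α and IL-6 by ELISA. Run in triplicate, mean ± SD.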

[2] = system: MDA-MB-231; assay: Antiproliferative activity against human MDA-MB-231 cells assessed as viable cells at 40 uM incubated for 48 hrs by trypan blue dye exclusion test relative to control; assay type: functional; settings: MDA-MB-231, 48 h, read-out: Activity
[3] = system: RAW264.7; assay: Antiinflammatory activity in mouse RAW264.7 cells assessed as reduction in LPS-induced IL6 production preincubated with LPS for 24 hrs followed by compound addition and measured after 24 hrs by ELISA; assay type: functional, cell-based; procedure, shortened: as §1
[4] = system: RAW264.7; assay: Antiinflammatory activity in mouse RAW264.7 cells assessed as reduction in LPS-induced TNFalpha production preincubated with LPS for 24 hrs followed by compound addition and measured after 24 hrs by ELISA; assay type: functional, cell-based; procedure, shortened: as §1
[5] = system: RAW264.7; assay: Antiinflammatory activity in mouse RAW264.7 cells assessed as inhibition of LPS-induced NO production measured after 24 hrs by griess reagent based assay; assay type: functional, cell-based; procedure, shortened: as §1
[6] = Cytotoxicity against mouse RAW264.7 cells assessed as reduction in cell viability incubated for 24 hrs by MTT assay; assay type: cell-based; settings: read-out: MNCC
Procedure, shortened: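 MTT viability assay: RAW 264.7 cells seeded at 2.5 × 10^4 cells/well, cultured 12 h, then given five concentrations from serial dilution (up to 6.2 or 9.2 μM; final DMSO <1%) for 24 h. Viability was calculated relative to untreated blank control; n = 3, mean ± SD.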

[7] = system: MDA-MB-231; assay: Induction of mitochondrial membrane potential loss in human MDA-MB-231 cells incubated for 48 hrs by JC1 staining based flow cytometric analysis; assay type: functional, cell-based
Procedure, shortened: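 MDA-MB-231 cells in DMEM/10% FBS exposed 48 h to 0, 8.6, 12.4 or 17.3 μM. Harvested cells stained with JC-1 for 15 min in the dark, then analysed by flow cytometry. Excitation 488 nm; green emission read at 525 nm, red at 590 nm. Output given as percent green-to-red fluorescence intensity ratio. Triplicate, mean ± SD.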

[8] = system: MDA-MB-231; assay: Induction of apoptosis in human MDA-MB-231 cells assessed as increase in nuclear chromatin condensation incubated for 48 hrs by Hoechst 33258 staining based fluorescence microscopic method; assay type: functional, cell-based
Procedure, shortened: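 MDA-MB-231 cells were grown 24 h and treated with 8.6, 12.4 or 17.3 μM for 48 h. They were then fixed 10 min, washed three times in PBS and stained 5 min with Hoechst 33258. Nuclear condensation was imaged by fluorescence microscopy (excitation 350 nm, emission 460 nm).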

[9] = system: L02; assay: Cytotoxicity against human LO2 cells assessed as reduction in cell viability at 23.1 to 185 uM incubated for 48 hrs by methylene blue assay; assay type: cell-based; settings: l02, 48 h
Procedure, shortened: (§2)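 MDA-MB-231, MCF-7, HepG2 and LNCaP cells were grown in DMEM; HCT-116 and LO-2 in RPMI-1640; all with 10% FBS at 37 °C, 5% CO2. Cells seeded at 1.5 × 10^5 cells/mL and incubated overnight (~12 h), then exposed to 6.2–30.9 μM or 23.1–185.0 μM (final DMSO <0.1%) for 48 h. Read by methylene blue staining; viability = Abs treated/Abs untreated × 100%, triplicate.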

[10] = system: MCF7; assay: Antiproliferative activity against human MCF7 cells assessed as cell viability at 188.7 uM incubated for 48 hrs by methylene blue assay relative to control; assay type: functional; settings: MCF7, 48 h, read-out: Activity
[11] = system: RAW264.7; assay: Antiinflammatory activity against LPS-activated mouse RAW264.7 cells assessed as reduction in TNFalpha mRNA expression preincubated with LPS for 24 hrs followed by compound addition and measured after 24 hrs by qRT-PCR analysis; assay type: functional, cell-based
Procedure, shortened: (§3)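 RAW 264.7 cells (DMEM, 10% FBS, 37 °C, 5% CO2) seeded at 1 × 10^5/well and held 4 h. LPS 1.0 μg/mL was added for 24 h, then medium was replaced with test agent (0.8, 1.6, 3.1 μM or 2.3, 4.6, 9.2 μM) for 24 h. TNF-α and IL-6 transcripts were quantified by real-time qPCR against GAPDH. Triplicates, mean ± SD.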

[12] = system: RAW264.7; assay: Antiinflammatory activity against LPS-activated mouse RAW264.7 cells assessed as reduction in IL6 mRNA expression preincubated with LPS for 24 hrs followed by compound addition and measured after 24 hrs by qRT-PCR analysis; assay type: functional, cell-based; procedure, shortened: as §3
[13] = system: MDA-MB-231; assay: Antiproliferative activity against human MDA-MB-231 cells assessed as reduction in cell viability at 46.3 uM incubated for 48 hrs by methylene blue assay; assay type: functional; procedure, shortened: as §2
[14] = system: MCF7; assay: Antiproliferative activity against human MCF7 cells assessed as reduction in cell viability at 46.3 uM incubated for 48 hrs by methylene blue assay relative to control; assay type: functional; procedure, shortened: as §2
[15] = system: HepG2; assay: Antiproliferative activity against human HepG2 cells reduction in cell viability at 46.3 uM incubated for 48 hrs by methylene blue assay relative to control; assay type: functional; procedure, shortened: as §2
[16] = system: LNCaP; assay: Antiproliferative activity against human LNCAP cells assessed as reduction in cell viability at 46.3 uM incubated for 48 hrs by methylene blue assay relative to control; assay type: functional; procedure, shortened: as §2
[17] = system: HCT-116; assay: Antiproliferative activity against human HCT116 cells assessed as reduction in cell viability at 46.3 uM incubated for 48 hrs by methylene blue assay relative to control; assay type: functional; procedure, shortened: as §2
[18] = system: MDA-MB-231; assay: Induction of cell cycle arrest in human MDA-MB-231 cells assessed as increase in accumulation of cells at G0/G1 phase incubated for 48 hrs by PI/RNase staining based flow cytometric analysis; assay type: functional
Procedure, shortened: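 Cells grown 24 h in DMEM/10% FBS at 37 °C, 5% CO2, then exposed 48 h to 8.6, 12.4 or 17.3 μM. Pelleted, fixed in 75% ethanol at −20 °C overnight, stained with PI-containing RNase 15 min in the dark at ambient temperature. About 10 000 cells per well analysed by flow cytometry. Triplicate, mean ± SD.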

[19] = system: RAW264.7; assay: Inhibition of nitric oxide production in mouse RAW264.7 cells measured after 24 hrs by griess reagent based assay; assay type: functional, cell-based

| SMILES | inhibition [1] | viability at 40 µM [2] [%] | Activity [3] | Activity [4] | inhibition [5] | MNTC at 24 h [6] [µM] | Activity [7] | Activity [8] | Activity [9] | viability at 188.7 µM [10] [%] | Activity [11] | Activity [12] | Activity [13] | Activity [14] | Activity [15] | Activity [16] | Activity [17] | Activity [18] | inhibition [19] |
| --- | --- | --- | --- | --- | --- | --- | --- | --- | --- | --- | --- | --- | --- | --- | --- | --- | --- | --- | --- |
| C[C@@H]1C[C@H]2[C@@H]3CCC4=CC(=O)C=C[C@]4(C)[C@@]3(F)[C@@H](O)C[C@]2(C)[C@@]1(O)C(=O)CO | Active |  |  |  |  |  |  |  |  |  |  |  |  |  |  |  |  |  |  |
| O=c1cc(-c2ccc(O)cc2)oc2cc(O)cc(O)c12 [APIGENIN] |  | 45 | Dose-dependent effect | Dose-dependent effect | Dose-dependent effect | 9.2 | Active | Dose-dependent effect | Non-Toxic | 20 | Dose-dependent effect | Dose-dependent effect | <=50% | <=50% | <=50% | <=50% | <=50% | Active | Dose-dependent effect |

Source: ChEMBL document CHEMBL4414566, “Cytotoxicity and Anti-inflammatory Properties of Apigenin-Derived Isolaxifolin” (J Nat Prod, 2019)
